In ChEMBL document CHEMBL3232976, “Investigation of the cytotoxic, genotoxic, and apoptosis-inducing effects of estragole isolated from fennel (Foeniculum vulgare)” (J Nat Prod, 2014):

What was measured:
HepG2 [1] = assay: Induction of early apoptosis in human HepG2 cells assessed as decrease mitochondrial membrane potential at 0.5 uM after 4 hrs by JC-1 staining relative to control; type: functional; set-up: scale not given: the % may be the effect or the level left
In short: (§1)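 Cells seeded 48 h before a 4 h exposure; 0.5 μM valinomycin for 4 h as depolarizing positive control. Stained with JC-1 plus DAPI (necrotic cells), read by automated fluorescence image cytometry. Depolarization seen as a fall in red/green ratio; gated as % depolarized cells. Three independent experiments, mean ± SEM.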

HepG2 [2] = assay: Cytotoxicity against human HepG2 cells assessed as cell viability at 84.55 ug/ml after 4 hrs by MTT assay relative to control; type: functional; details: HepG2, 4 h, read-out: Activity
In short: (§2)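 HepG2 seeded at 1 × 10^5 cells/well in phenol red-free MEM, grown 24 h, then exposed 4 h to eight concentrations (dissolved in MEM; 2% Triton X100 positive control). MTT 1 mg/mL added for 2 h at 37 °C, formazan dissolved in 2-propanol, A570 minus A650. Viability as % of untreated controls; three independent experiments, mean ± SEM.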

HepG2 [3] = assay: Induction of early apoptosis in human HepG2 cells assessed as decrease mitochondrial membrane potential at 42.28 ug/ml after 4 hrs by JC-1 staining relative to control; type: functional; set-up: scale not given: the % may be the effect or the level left; in short: as §1
HepG2 [4] = assay: Cytotoxicity against human HepG2 cells assessed as cell viability at 42.28 ug/ml after 4 hrs by trypan blue dye exclusion assay relative to control; type: functional; details: HepG2, 4 h, read-out: Activity
In short: (§3)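 Cells seeded at 5 × 10^5/well, grown 24 h, then exposed 4 h to the three highest MTT-tested concentrations. Trypan blue exclusion read on an automated cell counter, unstained cells counted as viable. Viability as % of total cells; three independent experiments, mean ± SEM.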

HepG2 [5] = assay: Cytotoxicity against human HepG2 cells assessed as cell viability at 84.55 ug/ml after 4 hrs by trypan blue dye exclusion assay relative to control; type: functional; details: HepG2, 4 h, read-out: Activity; in short: as §3
HepG2 [6] = assay: Induction of late apoptosis in human HepG2 cells assessed as induction of DNA fragmentation at 84.55 ug/ml after 4 hrs by […] relative to control; type: functional
In short: (§4)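 Cells seeded 48 h before a 4 h exposure; 1 μM staurosporine positive control. Cells permeabilized with ethanol, washed to remove low-molecular-weight DNA, stained with DAPI, and DNA content read by automated image cytometry. Result as % sub-G1 cells below a manually set G1/G0 peak. Three independent experiments, mean ± SEM.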

HepG2 [7] = assay: Induction of late apoptosis in human HepG2 cells assessed as induction of DNA fragmentation at 21.14 ug/ml after 4 hrs by […] relative to control; type: functional; in short: as §4
HepG2 [8] = assay: Induction of early apoptosis in human HepG2 cells assessed as decrease mitochondrial membrane potential at 21.14 ug/ml after 4 hrs by JC-1 staining relative to control; type: functional; set-up: scale not given: the % may be the effect or the level left; in short: as §1
HepG2 [9] = assay: Cytotoxicity against human HepG2 cells assessed as cell viability at 84.55 ug/ml after 4 hrs by AO/DAPI double staining relative to control; type: functional; details: HepG2, 4 h, read-out: Activity
In short: (§5)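 Cells seeded at 5 × 10^5/well, grown 24 h, exposed 4 h to the three highest MTT-tested concentrations. Cell suspension loaded into cassettes coated with acridine orange (all cells) and DAPI (nonviable cells), then counted by automated fluorescence image analysis. Viability as % of total cells; three independent experiments, mean ± SEM.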

HepG2 [10] = assay: Induction of early apoptosis in human HepG2 cells assessed as decrease mitochondrial membrane potential at 84.55 ug/ml after 4 hrs by JC-1 staining relative to control; type: functional; set-up: scale not given: the % may be the effect or the level left; in short: as §1
HepG2 [11] = assay: Cytotoxicity against human HepG2 cells assessed as cell viability at 10.57 ug/ml after 4 hrs by MTT assay relative to control; type: functional; details: HepG2, 4 h, read-out: Activity; in short: as §2
HepG2 [12] = assay: Induction of late apoptosis in human HepG2 cells assessed as induction of DNA fragmentation at 42.28 ug/ml after 4 hrs by […] relative to control; type: functional; in short: as §4
HepG2 [13] = assay: Genotoxicity in human HepG2 cells assessed as DNA strand-breakage at 42.28 ug/ml after 4 hrs by alkaline comet assay; details: hepg2, 4 h
HepG2 [14] = assay: Cytotoxicity against human HepG2 cells assessed as cell viability at 21.14 ug/ml after 4 hrs by MTT assay relative to control; type: functional; details: HepG2, 4 h, read-out: Activity; in short: as §2
HepG2 [15] = assay: Cytotoxicity against human HepG2 cells assessed as cell viability at 21.14 ug/ml after 4 hrs by trypan blue dye exclusion assay relative to control; type: functional; details: HepG2, 4 h, read-out: Activity; in short: as §3
HepG2 [16] = assay: Cytotoxicity against human HepG2 cells assessed as cell viability at 42.28 ug/ml after 4 hrs by MTT assay relative to control; type: functional; details: HepG2, 4 h, read-out: Activity; in short: as §2
HepG2 [17] = assay: Genotoxicity in human HepG2 cells assessed as DNA strand-breakage at 84.55 ug/ml after 4 hrs by alkaline comet assay; details: hepg2, 4 h
HepG2 [18] = assay: Cytotoxicity against human HepG2 cells assessed as cell viability at 0.67 ug/ml after 4 hrs by MTT assay relative to control; type: functional; details: HepG2, 4 h, read-out: Activity; in short: as §2
HepG2 [19] = assay: Cytotoxicity against human HepG2 cells assessed as cell viability at 2.64 ug/ml after 4 hrs by MTT assay relative to control; type: functional; details: HepG2, 4 h, read-out: Activity; in short: as §2
HepG2 [20] = assay: Genotoxicity in human HepG2 cells assessed as DNA strand-breakage at 21.14 ug/ml after 4 hrs by alkaline comet assay; details: hepg2, 4 h
HepG2 [21] = assay: Cytotoxicity against human HepG2 cells assessed as cell viability at 5.28 ug/ml after 4 hrs by MTT assay relative to control; type: functional; details: HepG2, 4 h, read-out: Activity; in short: as §2
HepG2 [22] = assay: Cytotoxicity against human HepG2 cells assessed as cell viability at 21.14 ug/ml after 4 hrs by AO/DAPI double staining relative to control; type: functional; details: HepG2, 4 h, read-out: Activity; in short: as §5
HepG2 [23] = assay: Cytotoxicity against human HepG2 cells assessed as cell viability at 1.32 ug/ml after 4 hrs by MTT assay relative to control; type: functional; details: HepG2, 4 h, read-out: Activity; in short: as §2
HepG2 [24] = assay: Cytotoxicity against human HepG2 cells assessed as cell viability at 42.28 ug/ml after 4 hrs by AO/DAPI double staining relative to control; type: functional; details: HepG2, 4 h, read-out: Activity; in short: as §5
HepG2 [25] = assay: Induction of late apoptosis in human HepG2 cells assessed as induction of DNA fragmentation at 1 uM after 4 hrs by […] relative to control; type: functional; in short: as §4

**Q.** `CC(C)[C@@H]1NC(=O)[C@H](C)OC(=O)[C@@H](C(C)C)NC(=O)[C@@H](C(C)C)OC(=O)[C@H](C(C)C)NC(=O)[C@H](C)OC(=O)[C@@H](C(C)C)NC(=O)[C@@H](C(C)C)OC(=O)[C@H](C(C)C)NC(=O)[C@H](C)OC(=O)[C@@H](C(C)C)NC(=O)[C@@H](C(C)C)OC1=O` [VALINOMYCIN] was tested. Which Activity (HepG2 [1]) did it give?
**A.** 40.3%

**Q.** How did the viability at 84.55 µg/mL (HepG2 [2]) turn out when `C=CCc1ccc(OC)cc1` [ESTRAGOLE] was run?
**A.** 103%

**Q.** What about the Activity (HepG2 [3]) of the same compound?
**A.** 12.3%

**Q.** What about the viability at 42.28 µg/mL (HepG2 [4]) of the same compound?
**A.** 93.3%

**Q.** And the viability at 84.55 µg/mL (HepG2 [5])?
**A.** 85%

**Q.** What about the Activity (HepG2 [6]) of the same compound?
**A.** 4.9%

**Q.** And the Activity (HepG2 [7])?
**A.** 3.4%

**Q.** What about the Activity (HepG2 [8]) of the same compound?
**A.** 15.9%

**Q.** And the viability at 84.55 µg/mL (HepG2 [9])?
**A.** 90.2%

**Q.** And the Activity (HepG2 [10])?
**A.** 13.2%

**Q.** What about the viability at 10.57 µg/mL (HepG2 [11]) of the same compound?
**A.** 117%

**Q.** What about the Activity (HepG2 [12]) of the same compound?
**A.** 3.7%

**Q.** What about the Activity (HepG2 [13]) of the same compound?
**A.** Non-toxic

**Q.** What about the viability at 21.14 µg/mL (HepG2 [14]) of the same compound?
**A.** 110%

**Q.** And the viability at 21.14 µg/mL (HepG2 [15])?
**A.** 92.7%

**Q.** What about the viability at 42.28 µg/mL (HepG2 [16]) of the same compound?
**A.** 108%

**Q.** And the Activity (HepG2 [17])?
**A.** Non-toxic

**Q.** What about the viability at 0.67 µg/mL (HepG2 [18]) of the same compound?
**A.** 106%

**Q.** And the viability at 2.64 µg/mL (HepG2 [19])?
**A.** 101%

**Q.** What about the Activity (HepG2 [20]) of the same compound?
**A.** Non-toxic

**Q.** And the viability at 5.28 µg/mL (HepG2 [21])?
**A.** 104%

**Q.** What about the viability at 21.14 µg/mL (HepG2 [22]) of the same compound?
**A.** 90.9%

**Q.** And the viability at 1.32 µg/mL (HepG2 [23])?
**A.** 94.8%

**Q.** And the viability at 42.28 µg/mL (HepG2 [24])?
**A.** 91.7%

**Q.** `CN[C@@H]1C[C@H]2O[C@@](C)([C@@H]1OC)n1c3ccccc3c3c4c(c5c6ccccc6n2c5c31)C(=O)NC4` [STAUROSPORINE] was tested. Which Activity (HepG2 [25]) did it give?
**A.** 21.1%
